Reference: ChEMBL document CHEMBL1139382, “6-Methoxy-N-alkyl isatin acylhydrazone derivatives as a novel series of potent selective cannabinoid receptor 2 inverse agonists: design, synthesis, and binding mode prediction” (J Med Chem, 2009)
The source made the active and inactive calls.

How the values were obtained:
Cannabinoid receptor 1 [1] = biological target: T1, Cannabinoid receptor 1 (Homo sapiens, UniProt P21554); experiment: Inverse agonist activity at human recombinant CB1 receptor expressed CHO cells membrane by [35S]GTPgamma binding assay; assay type: functional, cell membranes
In short: (§1)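 GTPγ[35S] binding in CHO membranes expressing recombinant hCB1 or hCB2. Membranes preincubated with GDP (30 μM solution) on ice for at least 15 min, then mixed with GTPγ[35S] and WGA SPA beads. Incubated 1 h at room temperature, centrifuged, held 1 h more, then counted. Eight concentrations (0.001–10 μM) in duplicate, reported as the mean of two. Emax expressed as % of the reference agonist.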

Cannabinoid receptor 2 [2] = biological target: T2, Cannabinoid receptor 2 (Homo sapiens, UniProt P34972); experiment: Inverse agonist activity at human recombinant CB2 receptor expressed CHO cells membrane by [35S]GTPgamma binding assay; assay type: functional, cell membranes; in short: as §1
Cannabinoid receptor 2 [3] = biological target: T2, Cannabinoid receptor 2; experiment: Inverse agonist activity at human recombinant CB2 receptor expressed CHO cells membrane by [35S]GTPgamma binding assay relative to 2-((1R,2R,5R)-5-hydroxy-2-(3-hydroxypropyl)cyclohexyl)-5-(2-methyloctan-2-yl)phenol; assay type: functional, cell membranes; in short: as §1
Cannabinoid receptor 1 [4] = biological target: T1, Cannabinoid receptor 1; experiment: Inverse agonist activity at human recombinant CB1 receptor expressed CHO cells membrane by [35S]GTPgamma binding assay relative to 2-((1R,2R,5R)-5-hydroxy-2-(3-hydroxypropyl)cyclohexyl)-5-(2-methyloctan-2-yl)phenol; assay type: functional, cell membranes; in short: as §1
Cannabinoid receptor 2 [5] = biological target: T2, Cannabinoid receptor 2; experiment: Binding affinity to CB2 receptor
In short: (§2)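 Competition binding on membranes of CHO-K1 cells expressing hCB2 (0.25 μg protein/well). Buffer was 50 mM Tris pH 7.4, 2.5 mM EDTA, 0.5% BSA, with 1 nM [3H]-labelled reference ligand. Nonspecific binding defined with 10 μM unlabelled ligand. Incubated 60 min at 30 °C, then filtered and counted by liquid scintillation. Duplicates at several concentrations. IC50 from a one-site fit, converted to Ki by Cheng–Prusoff.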

Cannabinoid receptor 2 [6] = biological target: T2, Cannabinoid receptor 2; experiment: Inverse agonist activity at CB2 receptor; assay type: functional; in short: as §1
Cannabinoid receptor 2 [7] = biological target: T2, Cannabinoid receptor 2; experiment: Binding affinity to CB2 receptor by competition binding assay; in short: as §2
Rattus norvegicus [8] = experiment: Antiallodynic activity in Sprague-Dawley rat L5/L6 spinal nerve tight ligated neuropathic pain model assessed as paw withdrawal threshold at 10 mg/kg, ip […] ipsilateral injured paw; assay type: functional, organism-based; set-up: dose 10 mg/kg
In short: (§3)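 Adult male Sprague–Dawley rats (120–150 g). Left L5 and L6 spinal nerves tightly ligated with 6–0 silk under isoflurane. Tested 10–14 days after ligation. Drugs given ip. Vehicle was N-methylpyrrolidone 30%, propylene glycol 30%, ethanol 10%, Cremophor 10% and water. For […], given 15 min before the ip CB2 agonist. Von Frey up–down 50% withdrawal threshold (cutoff 15 g) and %MPE, n = 5 per group.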

Cannabinoid receptor 2 [9] = biological target: T2, Cannabinoid receptor 2; experiment: Displacement of [3H] 2-((1R,2R,5R)-5-hydroxy-2-(3-hydroxypropyl)cyclohexyl)-5-(2-methyloctan-2-yl)phenol from human CB2 receptor expressed CHO-K1 cells by liquid scintillation counting; assay type: cell-based; in short: as §2
Rattus norvegicus [10] = experiment: Inhibition of (3-benzyl-3-methyl-2,3-dihydrobenzofuran-6-yl)(piperidin-1-yl)methanone-induced antiallodynic activity in L5/L6 spinal nerve tight ligated neuropathic pain Sprague-Dawley rat model assessed as paw withdrawal threshold at 10 mg/kg, ip administered 15 mins before 3-benzyl-3-methyl-2,3-dihydrobenzofuran-6-yl)(piperidin-1-yl)methanone challenge; assay type: functional, organism-based; set-up: dose 10 mg/kg; in short: as §3
Cannabinoid receptor 2 [11] = biological target: T2, Cannabinoid receptor 2; experiment: Agonist activity at human CB2 receptor expressed CHO cells by [35S]GTPgamma binding assay; assay type: functional, cell-based

T2 sequence (P34972 whole entry): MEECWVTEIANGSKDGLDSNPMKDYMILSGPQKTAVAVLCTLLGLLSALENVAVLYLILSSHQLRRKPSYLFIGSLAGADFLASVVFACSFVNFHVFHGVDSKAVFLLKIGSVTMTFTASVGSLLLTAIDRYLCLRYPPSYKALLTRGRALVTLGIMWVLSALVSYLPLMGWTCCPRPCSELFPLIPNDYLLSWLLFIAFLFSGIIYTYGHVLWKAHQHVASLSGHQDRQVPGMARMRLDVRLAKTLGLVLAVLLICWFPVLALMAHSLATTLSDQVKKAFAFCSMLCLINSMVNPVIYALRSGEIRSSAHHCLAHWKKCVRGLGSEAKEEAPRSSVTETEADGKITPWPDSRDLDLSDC
T1 sequence (P21554 whole entry): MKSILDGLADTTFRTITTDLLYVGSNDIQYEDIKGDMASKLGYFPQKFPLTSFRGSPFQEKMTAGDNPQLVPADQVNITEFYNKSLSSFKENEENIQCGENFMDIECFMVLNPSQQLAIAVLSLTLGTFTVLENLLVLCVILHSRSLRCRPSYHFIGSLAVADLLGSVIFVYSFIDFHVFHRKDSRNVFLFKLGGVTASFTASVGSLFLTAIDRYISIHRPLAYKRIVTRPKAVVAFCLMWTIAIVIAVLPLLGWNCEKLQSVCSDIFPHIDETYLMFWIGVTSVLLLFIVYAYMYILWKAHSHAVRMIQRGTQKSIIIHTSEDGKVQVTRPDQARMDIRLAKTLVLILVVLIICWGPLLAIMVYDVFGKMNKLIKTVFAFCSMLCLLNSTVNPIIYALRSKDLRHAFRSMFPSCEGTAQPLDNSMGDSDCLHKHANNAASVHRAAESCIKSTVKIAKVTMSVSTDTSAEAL

Row | Structure (SMILES) | EC50 (Cannabinoid receptor 1 [1]) | EC50 (Cannabinoid receptor 2 [2]) | Emax (Cannabinoid receptor 2 [3]) | further results
1 | CCCCCN1C(=O)/C(=N\NC(=O)C2CCCCC2)c2ccc(OC)cc21 | > 10 µM | 28.7 nM | -105% | –
2 | CCCCCN1C(=O)/C(=N\NC(=O)CC(C)C)c2ccc(OC)cc21 | > 10 µM | 11.7 nM | -78% | –
3 | CCCCCN1C(=O)/C(=N\NC(=O)c2ccccc2)c2ccc(OC)cc21 | 0.263 µM | – | -108% | Emax (Cannabinoid receptor 1 [4]): 41%
4 | COc1ccc2c(c1)N(Cc1ccccc1)C(=O)/C2=N\NC(=O)c1ccccc1 | > 10 µM | – | -96% | –
5 | CN(c1ccc2c(c1)nc(Cc1ccc3c(c1)CCO3)n2CC1CCCCC1)S(=O)(=O)c1ccccc1 | – | – | – | Activity (Cannabinoid receptor 2 [5]): 0.7 nM; EC50 (Cannabinoid receptor 2 [6]): 2.2 nM; Ki (Cannabinoid receptor 2 [7]): 1.2 nM
6 | CCCCCN1C(=O)/C(=N\NC(=O)CN2CCOCC2)c2ccc(OC)cc21 | > 10 µM | 13.3 nM | -80% | –
7 | COc1ccc2c(c1)N(CC1CCCCC1)C(=O)/C2=N\NC(=O)c1ccccc1 | – | – | -82% | Emax (Cannabinoid receptor 1 [4]): 40.8%
8 | CCCCCN1C(=O)/C(=N\NC(=O)CC2CCCCC2)c2ccc(OC)cc21 | > 10 µM | 43 nM | -88% | –
9 | CCCCCN1C(=O)/C(=N\NC(=O)C(C)(C)O)c2ccc(OC)cc21 | > 10 µM | 14.7 nM | -99% | –
10 | COc1ccc2c(c1)N(CCC1CCCCC1)C(=O)/C2=N\NC(=O)c1ccccc1 | > 10 µM | – | -104% | –
11 | CCCCCN1C(=O)/C(=N\NC(=O)OC(C)(C)C)c2ccc(OC)cc21 | > 10 µM | 15.9 nM | -97% | –
12 | CC1(Cc2ccccc2)COc2cc(C(=O)N3CCCCC3)ccc21 (centres undefined) | – | – | – | Activity (Rattus norvegicus [8]): Active
13 | CCCCN1C(=O)/C(=N\NC(=O)c2ccccc2)c2ccc(OC)cc21 | > 10 µM | – | -95% | –
14 | CCCCCCN1C(=O)/C(=N\NC(=O)c2ccccc2)c2ccc(OC)cc21 | > 10 µM | 88.2 nM | -92% | Ki (Cannabinoid receptor 2 [9]): 89.9 nM; Activity (Rattus norvegicus [10]): Active; Ki (Cannabinoid receptor 2 [5]): 89.9 nM
15 | COCCN1C(=O)/C(=N\NC(=O)c2ccccc2)c2ccc(OC)cc21 | > 10 µM | 492 nM | -60% | –
16 | COc1ccc2c(c1)N(CC1CCCCC1)C(=O)/C2=N\NC(=O)C1CCCCC1 | > 10 µM | 71.6 nM | -69% | –
17 | CCCCCN1C(=O)/C(=N\NC(=O)C(C)(C)C)c2ccc(OC)cc21 | > 10 µM | 10 nM | -78% | –
18 | COc1ccc(C(=O)c2c(C)n(CCN3CCOCC3)c3cc(I)ccc23)cc1 | – | – | – | EC50 (Cannabinoid receptor 2 [11]): 76.6 nM
